In ChEMBL document CHEMBL2331236, “Synthesis and biological evaluation of 1-(2-hydroxy-3-phenyloxypropyl)piperazine derivatives as T-type calcium channel blockers” (Bioorg Med Chem Lett, 2013):

Legend:
[1] = molecular target: Voltage-gated inwardly rectifying potassium channel KCNH2 (Homo sapiens, UniProt Q12809); test: Inhibition of human ERG
[2] = molecular target: T1, Voltage-dependent T-type calcium channel subunit alpha-1G (Homo sapiens, UniProt O43497); test: Inhibition of alpha-1G calcium channel in human HEK293 cells by whole-cell patch-clamp method; type: cell-based
T1 sequence (O43497 whole entry): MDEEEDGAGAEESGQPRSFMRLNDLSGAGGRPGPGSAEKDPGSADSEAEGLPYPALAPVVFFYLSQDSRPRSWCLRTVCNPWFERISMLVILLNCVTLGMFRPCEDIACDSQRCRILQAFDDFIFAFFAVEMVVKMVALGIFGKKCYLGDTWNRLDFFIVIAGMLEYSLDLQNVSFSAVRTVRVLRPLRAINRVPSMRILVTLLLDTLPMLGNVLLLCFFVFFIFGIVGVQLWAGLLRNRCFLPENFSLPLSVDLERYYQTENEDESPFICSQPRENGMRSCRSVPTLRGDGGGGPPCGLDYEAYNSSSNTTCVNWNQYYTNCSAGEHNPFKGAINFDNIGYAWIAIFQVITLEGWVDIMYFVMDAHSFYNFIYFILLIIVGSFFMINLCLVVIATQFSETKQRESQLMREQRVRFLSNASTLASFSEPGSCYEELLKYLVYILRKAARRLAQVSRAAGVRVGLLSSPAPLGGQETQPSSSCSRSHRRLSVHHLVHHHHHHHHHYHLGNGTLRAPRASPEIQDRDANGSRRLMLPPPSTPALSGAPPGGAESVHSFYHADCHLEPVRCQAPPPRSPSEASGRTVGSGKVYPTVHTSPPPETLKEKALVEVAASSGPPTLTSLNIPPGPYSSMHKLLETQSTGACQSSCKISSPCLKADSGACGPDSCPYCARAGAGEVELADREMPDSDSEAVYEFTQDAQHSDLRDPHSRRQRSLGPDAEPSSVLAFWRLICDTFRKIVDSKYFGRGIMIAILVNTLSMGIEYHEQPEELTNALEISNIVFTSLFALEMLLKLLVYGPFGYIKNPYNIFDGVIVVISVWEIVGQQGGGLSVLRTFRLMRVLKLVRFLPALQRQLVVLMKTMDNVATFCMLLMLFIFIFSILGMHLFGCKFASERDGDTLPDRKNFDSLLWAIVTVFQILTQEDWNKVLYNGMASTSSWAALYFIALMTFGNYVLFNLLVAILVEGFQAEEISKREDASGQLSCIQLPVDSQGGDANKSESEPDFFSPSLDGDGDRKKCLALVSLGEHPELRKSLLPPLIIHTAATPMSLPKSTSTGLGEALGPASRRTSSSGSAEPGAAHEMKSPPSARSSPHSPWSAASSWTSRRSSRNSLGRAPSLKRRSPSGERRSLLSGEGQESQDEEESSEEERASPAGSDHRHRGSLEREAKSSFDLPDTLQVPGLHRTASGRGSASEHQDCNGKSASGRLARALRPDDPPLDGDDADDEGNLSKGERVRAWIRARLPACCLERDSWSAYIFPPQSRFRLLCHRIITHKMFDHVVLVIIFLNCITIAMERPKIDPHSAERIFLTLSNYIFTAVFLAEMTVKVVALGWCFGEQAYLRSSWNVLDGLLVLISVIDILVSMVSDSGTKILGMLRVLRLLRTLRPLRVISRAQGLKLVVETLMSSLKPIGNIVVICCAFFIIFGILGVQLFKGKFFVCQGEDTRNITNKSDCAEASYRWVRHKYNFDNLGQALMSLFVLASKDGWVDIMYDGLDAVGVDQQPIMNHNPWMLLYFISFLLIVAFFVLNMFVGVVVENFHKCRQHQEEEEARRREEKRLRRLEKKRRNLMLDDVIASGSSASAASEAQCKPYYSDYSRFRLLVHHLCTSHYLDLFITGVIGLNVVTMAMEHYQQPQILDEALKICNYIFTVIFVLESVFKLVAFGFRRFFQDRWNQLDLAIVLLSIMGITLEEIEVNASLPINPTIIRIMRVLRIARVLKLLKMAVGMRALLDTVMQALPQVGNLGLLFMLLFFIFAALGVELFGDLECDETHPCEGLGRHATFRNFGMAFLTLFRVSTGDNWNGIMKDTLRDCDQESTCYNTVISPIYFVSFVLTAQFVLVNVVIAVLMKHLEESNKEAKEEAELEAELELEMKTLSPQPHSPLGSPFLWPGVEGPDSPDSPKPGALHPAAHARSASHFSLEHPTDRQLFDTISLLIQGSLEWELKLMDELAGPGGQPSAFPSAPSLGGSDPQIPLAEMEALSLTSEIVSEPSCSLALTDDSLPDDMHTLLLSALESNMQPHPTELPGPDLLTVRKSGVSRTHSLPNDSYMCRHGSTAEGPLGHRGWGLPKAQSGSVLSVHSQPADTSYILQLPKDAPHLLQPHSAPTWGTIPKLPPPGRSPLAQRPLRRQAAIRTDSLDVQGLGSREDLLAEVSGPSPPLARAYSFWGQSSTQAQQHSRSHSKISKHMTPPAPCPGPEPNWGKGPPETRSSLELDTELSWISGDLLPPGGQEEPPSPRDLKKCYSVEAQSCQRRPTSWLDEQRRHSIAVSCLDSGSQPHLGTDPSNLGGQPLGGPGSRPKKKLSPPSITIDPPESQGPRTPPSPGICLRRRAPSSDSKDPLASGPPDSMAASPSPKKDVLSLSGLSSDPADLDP
How it was run: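 Whole-cell recordings used α1G T-type channels. Pipette solution (mM): 130 KCl, 11 EGTA, 5 Mg-ATP, 10 HEPES, pH 7.4. Bath (mM): 140 NaCl, 2 CaCl2, 10 HEPES, 10 glucose, pH 7.4. Currents were evoked every 15 s by a 50 ms step from −100 to −30 mV. IC50 for peak-current inhibition came from dose-response curve fitting of raw data.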

[3] = test system: HEK293; test: Selectivity ratio of IC50 for human ERG to IC50 for alpha-1G calcium channel in human HEK293 cells; type: cell-based
[4] = molecular target: T1, Voltage-dependent T-type calcium channel subunit alpha-1G; test: Inhibition of alpha-1G calcium channel in human HEK293 cells at 10 uM by FDSS6000 fluorescence-based assay
[5] = Oral bioavailability in ICR mouse at 10 mg/kg; type: ADME, organism-based; settings: in vivo
[6] = Ratio of AUC in brain to AUC in plasma of ICR mouse at 10 mg/kg, po; type: ADME, organism-based; set-up: dose 10 mg/kg, route oral
How it was run: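 ICR mice dosed orally at 10 mg/kg; plasma and brain sampled over time (n = 3 per time point). AUC (taken as dose/clearance) computed for each matrix from mean concentration–time profiles; brain-to-plasma ratio reported as AUCbrain/AUCplasma […], from mean values.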

[7] = AUC (0 to infinity) in ICR mouse plasma at 10 mg/kg, po; type: ADME, organism-based; set-up: time infinity, dose 10 mg/kg, route oral
How it was run: (§1)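 ICR mice were dosed orally at 10 mg/kg, with n = 3 per time point. Plasma and brain concentrations were followed over time. Cmax, Tmax, AUClast, AUC0-∞ and terminal half-life were taken from the concentration–time profiles, and values are means.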

[8] = AUClast in ICR mouse plasma at 10 mg/kg, po; type: ADME, organism-based; set-up: time 0 - last, dose 10 mg/kg, route oral; how it was run: as §1
[9] = Tmax in ICR mouse plasma at 10 mg/kg, po; type: ADME, organism-based; set-up: dose 10 mg/kg, route oral; how it was run: as §1
[10] = Tmax in ICR mouse brain at 10 mg/kg, po; type: ADME, organism-based; set-up: dose 10 mg/kg, route oral; how it was run: as §1
[11] = Cmax in ICR mouse plasma at 10 mg/kg, po; type: ADME, organism-based; set-up: dose 10 mg/kg, route oral; how it was run: as §1
[12] = Terminal half life in ICR mouse brain at 10 mg/kg, po; type: ADME, organism-based; set-up: dose 10 mg/kg, route oral; settings: read-out: beta t1/2; how it was run: as §1
[13] = test system: Brain; test: AUC (0 to infinity) in ICR mouse brain at 10 mg/kg, po; type: ADME, organism-based; set-up: dose 10 mg/kg, route oral, time infinity; settings: in vivo; how it was run: as §1
[14] = Terminal half life in ICR mouse plasma at 10 mg/kg, po; type: ADME, organism-based; set-up: dose 10 mg/kg, route oral; settings: read-out: beta t1/2; how it was run: as §1
[15] = Cmax in ICR mouse brain at 10 mg/kg, po; type: ADME, organism-based; set-up: dose 10 mg/kg, route oral; how it was run: as §1
[16] = (§2) AUClast in ICR mouse brain at 10 mg/kg, po; type: ADME, organism-based; set-up: time 0 - last, dose 10 mg/kg, route oral; settings: ICR, brain; how it was run: as §1
[17] = test system: Brain; test: as §2; type: ADME, organism-based; set-up: time 0 - last, dose 10 mg/kg, route oral; settings: in vivo; how it was run: as §1

Chain of Voltage-gated inwardly rectifying potassium channel KCNH2 (Q12809 whole entry): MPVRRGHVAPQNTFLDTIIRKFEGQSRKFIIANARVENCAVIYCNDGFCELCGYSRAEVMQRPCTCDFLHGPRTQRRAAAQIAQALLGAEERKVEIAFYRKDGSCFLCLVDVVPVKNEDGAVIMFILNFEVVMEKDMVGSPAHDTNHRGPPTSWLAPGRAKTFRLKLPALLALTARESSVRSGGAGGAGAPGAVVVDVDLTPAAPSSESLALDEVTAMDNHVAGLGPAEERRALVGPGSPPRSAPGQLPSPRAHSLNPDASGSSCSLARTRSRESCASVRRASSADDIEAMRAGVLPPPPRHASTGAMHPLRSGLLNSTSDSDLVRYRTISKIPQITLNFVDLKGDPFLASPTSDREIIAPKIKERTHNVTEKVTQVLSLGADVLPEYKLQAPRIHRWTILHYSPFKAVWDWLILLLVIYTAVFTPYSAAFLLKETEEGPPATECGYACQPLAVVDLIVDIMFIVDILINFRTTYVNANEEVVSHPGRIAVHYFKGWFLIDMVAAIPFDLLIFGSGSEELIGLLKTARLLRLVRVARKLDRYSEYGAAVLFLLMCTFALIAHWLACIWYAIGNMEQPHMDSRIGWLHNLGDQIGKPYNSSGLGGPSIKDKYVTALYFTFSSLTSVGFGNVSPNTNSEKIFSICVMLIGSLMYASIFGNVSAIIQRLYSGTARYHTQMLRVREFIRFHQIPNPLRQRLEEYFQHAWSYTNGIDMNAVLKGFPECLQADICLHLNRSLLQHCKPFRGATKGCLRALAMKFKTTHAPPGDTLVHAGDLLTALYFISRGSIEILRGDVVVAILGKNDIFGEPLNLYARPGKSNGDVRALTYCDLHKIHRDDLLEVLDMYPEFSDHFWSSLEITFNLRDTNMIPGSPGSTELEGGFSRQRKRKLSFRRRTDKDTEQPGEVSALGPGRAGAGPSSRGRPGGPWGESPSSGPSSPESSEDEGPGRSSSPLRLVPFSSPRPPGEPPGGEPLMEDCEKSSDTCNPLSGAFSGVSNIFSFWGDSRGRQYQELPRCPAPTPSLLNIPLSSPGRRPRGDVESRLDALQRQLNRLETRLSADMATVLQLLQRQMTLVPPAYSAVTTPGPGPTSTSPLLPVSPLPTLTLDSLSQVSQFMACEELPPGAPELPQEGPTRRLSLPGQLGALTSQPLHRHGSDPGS

With `O[C@@H](COc1ccc(F)cc1)CN1CCN(Cc2ccc(Cl)c(Cl)c2)CC1` the IC50 [1] was 870 nM, the IC50 [2] was 100 nM and the Ratio IC50 [3] was 8.7. The inhibition [4] was 69.5%.

`O[C@H](COc1ccc(F)cc1)CN1CCN(c2ccc(F)cc2)CC1` gave an inhibition [4] of 50%.

With `O[C@H](COc1ccc(Cl)cc1)CN1CCN(Cc2ccccc2F)CC1` the inhibition [4] was 41.5%.

Compound `COc1ccccc1N1CCN(C[C@@H](O)COc2ccc(Cl)cc2)CC1` has an inhibition [4] of 47.4%.

`O[C@@H](COc1ccc(Cl)cc1)CN1CCN(Cc2ccc(Cl)cc2)CC1` gave an inhibition [4] of 42.1%.

`O[C@H](COc1ccc(Cl)cc1)CN1CCN(Cc2c(F)cccc2Cl)CC1` gave an IC50 [1] of 2070 nM, an IC50 [2] of 1420 nM and a Ratio IC50 [3] of 1.46. For the same compound, the inhibition [4] was 54.4%.

`O[C@H](COc1ccc(C(F)(F)F)cc1)CN1CCN(Cc2ccc(Cl)c(Cl)c2)CC1` showed an inhibition [4] of 45.6%.

Compound `O[C@H](COc1ccc(Cl)cc1)CN1CCN(Cc2ccc(Cl)c(Cl)c2)CC1` has an inhibition [4] of 41.2%.

Work on `O[C@@H](COc1ccc(Cl)cc1)CN1CCN(Cc2ccccc2F)CC1` yielded an inhibition [4] of 35.8%.

`O[C@@H](COc1ccc(Cl)cc1)CN1CCN(Cc2cccc(Cl)c2)CC1` showed an inhibition [4] of 46%.

`O[C@H](COc1ccc(C(F)(F)F)cc1)CN1CCN(c2ccc(F)cc2)CC1` gave an IC50 [2] of 15500 nM and an inhibition [4] of 59.2%.

`O[C@H](COc1ccc(F)cc1)CN1CCN(Cc2ccc(Cl)cc2)CC1` gave an IC50 [1] of 1350 nM, an IC50 [2] of 1560 nM and a Ratio IC50 [3] of 0.87. For the same compound, the inhibition [4] was 65.8%.

Compound `O[C@@H](COc1ccc(C(F)(F)F)cc1)CN1CCN(Cc2c(F)cccc2Cl)CC1` has an inhibition [4] of 44.6%.

Work on `O[C@@H](COc1ccc(F)cc1)CN1CCN(c2ccc(F)cc2)CC1` yielded an inhibition [4] of 47.5%.

For `COc1cccc(N2CCN(C[C@H](O)COc3ccc(Cl)cc3)CC2)c1`, the inhibition [4] was 46%.

`O[C@@H](COc1ccc(F)cc1)CN1CCN(Cc2c(F)cccc2Cl)CC1` gave an IC50 [2] of 12300 nM and an inhibition [4] of 56.5%.

For `COc1cccc(N2CCN(C[C@H](O)COc3ccc(C(F)(F)F)cc3)CC2)c1`, the bioavailability [5] was 67.2%, the IC50 [1] was 4080 nM and the Kp [6] was 3.46. For the same compound, the AUC(0-inf) [7] was 3300 ng·h/mL, the IC50 [2] was 480 nM and the AUC(0-t) [8] was 3140 ng·h/mL. The Tmax [9] was 15 min, the Ratio IC50 [3] was 8.5 and the Tmax [10] was 15 min. It also gave a Cmax [11] of 1570 ng/mL, a half-life [12] of 474 min and an AUC [13] of 686.6 µg·min/g. The half-life [14] was 102 min, the Cmax [15] was 4660 ng/mL and the AUC(0-t) [16] was 8290 ng·h/mL. For the same compound, the inhibition [4] was 68.5%.

Work on `COc1ccccc1N1CCN(C[C@@H](O)COc2ccc(C(F)(F)F)cc2)CC1` yielded an IC50 [1] of 3950 nM, an IC50 [2] of 1790 nM and a Ratio IC50 [3] of 2.21. It also gave an inhibition [4] of 56.2%.

`O[C@@H](COc1ccc(F)cc1)CN1CCN(Cc2cccc(Cl)c2)CC1` gave an IC50 [2] of 2100 nM and an inhibition [4] of 61.1%.

Work on `COc1ccccc1N1CCN(C[C@@H](O)COc2ccc(F)cc2)CC1` yielded an inhibition [4] of 50.7%.

Work on `O[C@H](COc1ccc(C(F)(F)F)cc1)CN1CCN(Cc2ccc(Cl)cc2)CC1` yielded an IC50 [2] of 4230 nM and an inhibition [4] of 56.6%.

Work on `COc1cccc(N2CCN(C[C@@H](O)COc3ccc(F)cc3)CC2)c1` yielded an IC50 [2] of 12000 nM and an inhibition [4] of 61.3%.

Compound `O[C@H](COc1ccc(F)cc1)CN1CCN(Cc2ccc(Cl)c(Cl)c2)CC1` has an IC50 [1] of 290 nM, an IC50 [2] of 230 nM and a Ratio IC50 [3] of 1.26. For the same compound, the inhibition [4] was 64.2%.

For `COc1cccc(N2CCN(C[C@@H](O)COc3ccc(Cl)cc3)CC2)c1`, the inhibition [4] was 44.6%.

Compound `COc1cccc(N2CCN(C[C@@H](O)COc3ccc(C(F)(F)F)cc3)CC2)c1` has an inhibition [4] of 43.9%.

Work on `O[C@H](COc1ccc(Cl)cc1)CN1CCN(c2ccccc2F)CC1` yielded an inhibition [4] of 35.9%.

`O[C@H](COc1ccc(F)cc1)CN1CCN(Cc2c(F)cccc2Cl)CC1` gave an IC50 [2] of 11400 nM and an inhibition [4] of 62.1%.

With `O[C@@H](COc1ccc(C(F)(F)F)cc1)CN1CCN(Cc2ccc(Cl)c(Cl)c2)CC1` the IC50 [1] was 9200 nM, the IC50 [2] was 1270 nM and the Ratio IC50 [3] was 7.24. It also gave an inhibition [4] of 38.8%.

In the case of `O[C@H](COc1ccc(Cl)cc1)CN1CCN(c2ccc(F)cc2)CC1`, the inhibition [4] is reported as 28.3%.

Compound `O[C@@H](COc1ccc(Cl)cc1)CN1CCN(c2ccccc2F)CC1` has an inhibition [4] of 46.9%.

With `O[C@@H](COc1ccc(F)cc1)CN1CCN(Cc2ccc(Cl)cc2)CC1` the inhibition [4] was 50.1%.

For `O[C@H](COc1ccc(F)cc1)CN1CCN(Cc2cccc(Cl)c2)CC1`, the IC50 [2] was 2580 nM and the inhibition [4] was 65.8%.

Work on `COc1ccccc1N1CCN(C[C@H](O)COc2ccc(C(F)(F)F)cc2)CC1` yielded an inhibition [4] of 50.8%.

Work on `O[C@H](COc1ccc(Cl)cc1)CN1CCN(Cc2cccc(Cl)c2)CC1` yielded an inhibition [4] of 52.2%.

For `O[C@@H](COc1ccc(Cl)cc1)CN1CCN(c2ccc(F)cc2)CC1`, the inhibition [4] was 39.7%.

In the case of `O[C@@H](COc1ccc(F)cc1)CN1CCN(Cc2ccccc2F)CC1`, the inhibition [4] is reported as 23.8%.

`O[C@@H](COc1ccc(F)cc1)CN1CCN(c2ccccc2F)CC1` showed an inhibition [4] of 51.1%.

For `O[C@@H](COc1ccc(C(F)(F)F)cc1)CN1CCN(Cc2cccc(Cl)c2)CC1`, the inhibition [4] was 43.1%.

For `COc1ccccc1N1CCN(C[C@H](O)COc2ccc(F)cc2)CC1`, the inhibition [4] was 41%.

`O[C@@H](COc1ccc(Cl)cc1)CN1CCN(Cc2c(F)cccc2Cl)CC1` gave an inhibition [4] of 40.9%.

In the case of `O[C@H](COc1ccc(F)cc1)CN1CCN(Cc2ccccc2F)CC1`, the inhibition [4] is reported as 20.3%.

Work on `O[C@H](COc1ccc(C(F)(F)F)cc1)CN1CCN(c2ccccc2F)CC1` yielded an inhibition [4] of 48.9%.

With `COc1cccc(N2CCN(C[C@H](O)COc3ccc(F)cc3)CC2)c1` the inhibition [4] was 44.5%.

`O[C@H](COc1ccc(C(F)(F)F)cc1)CN1CCN(Cc2ccccc2F)CC1` gave an inhibition [4] of 48.6%.

In the case of `O[C@@H](COc1ccc(Cl)cc1)CN1CCN(Cc2ccc(Cl)c(Cl)c2)CC1`, the inhibition [4] is reported as 48.6%.

In the case of `O[C@@H](COc1ccc(C(F)(F)F)cc1)CN1CCN(c2ccccc2F)CC1`, the inhibition [4] is reported as 50.2%.

In the case of `O[C@@H](COc1ccc(C(F)(F)F)cc1)CN1CCN(Cc2ccccc2F)CC1`, the inhibition [4] is reported as 45.5%.

Work on `O[C@H](COc1ccc(C(F)(F)F)cc1)CN1CCN(Cc2c(F)cccc2Cl)CC1` yielded a bioavailability [5] of 9.94%, an IC50 [1] of 14000 nM and a Kp [6] of 7.63. The AUC(0-inf) [7] was 276 ng·h/mL, the IC50 [2] was 760 nM and the AUC(0-t) [8] was 260 ng·h/mL. The Tmax [9] was 15 min, the Ratio IC50 [3] was 18.4 and the Tmax [10] was 30 min. For the same compound, the Cmax [11] was 197 ng/mL, the half-life [12] was 186 min and the half-life [14] was 56.5 min. It also gave a Cmax [15] of 870 ng/mL, an AUClast [17] of 119.1 µg·min/g and an inhibition [4] of 55.1%.

With `O[C@@H](COc1ccc(C(F)(F)F)cc1)CN1CCN(Cc2ccc(Cl)cc2)CC1` the inhibition [4] was 61.5%.

For `O[C@@H](COc1ccc(C(F)(F)F)cc1)CN1CCN(c2ccc(F)cc2)CC1`, the inhibition [4] was 53.7%.

Compound `O[C@H](COc1ccc(F)cc1)CN1CCN(c2ccccc2F)CC1` has an inhibition [4] of 42%.

`O[C@H](COc1ccc(Cl)cc1)CN1CCN(Cc2ccc(Cl)cc2)CC1` showed an IC50 [2] of 1080 nM and an inhibition [4] of 56.5%.

`COc1ccccc1N1CCN(C[C@H](O)COc2ccc(Cl)cc2)CC1` showed an inhibition [4] of 48.8%.

`O[C@H](COc1ccc(C(F)(F)F)cc1)CN1CCN(Cc2cccc(Cl)c2)CC1` gave an inhibition [4] of 43.4%.
